Activity calls are given as the source filed them.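 The calls were made as follows: active = compounds reducing DiI-HDL uptake fluorescence after washout, with fitted AC50 at most twice the top tested dose; inconclusive = flat partial inhibition of 30 to 70% or a poor fit; inactive = the rest.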
The molecules below were run against Scavenger receptor class B member 1 (Mus musculus) (UniProt Q61009) (assay: reversibility of SR-BI HDL uptake inhibition, late-stage follow-up, mechanism study for SR-BI HDL uptake inhibitor project, ldlA[mSR-BI] CHO cells, fluorescence (AID 602154)). Conditions: DiI-HDL uptake after washout.
Scavenger receptor class B member 1 (Mus musculus), sequence (Q61009 whole entry, looked up): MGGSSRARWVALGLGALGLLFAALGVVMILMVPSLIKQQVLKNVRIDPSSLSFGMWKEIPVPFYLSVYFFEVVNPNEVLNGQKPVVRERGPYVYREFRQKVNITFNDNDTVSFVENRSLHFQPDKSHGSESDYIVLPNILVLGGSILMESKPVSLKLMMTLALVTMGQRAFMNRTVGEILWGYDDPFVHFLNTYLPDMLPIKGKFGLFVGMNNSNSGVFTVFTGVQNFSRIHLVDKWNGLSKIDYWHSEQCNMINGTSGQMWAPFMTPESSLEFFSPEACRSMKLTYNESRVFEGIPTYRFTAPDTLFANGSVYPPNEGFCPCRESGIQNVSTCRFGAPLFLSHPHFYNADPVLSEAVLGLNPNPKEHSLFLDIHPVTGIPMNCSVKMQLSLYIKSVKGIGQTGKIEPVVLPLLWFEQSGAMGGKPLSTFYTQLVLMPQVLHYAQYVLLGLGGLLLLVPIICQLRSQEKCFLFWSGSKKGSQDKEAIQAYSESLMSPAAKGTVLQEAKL
Method in brief: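 medium = BSA (fatty acid-free) and HEPES uptake buffer | material = SR-BI-overexpressing LDL-receptor-null CHO cells | incubation = 2 h compound, 4 h washout, 3 h DiI-HDL | detection = DiI fluorescence, 550/595 nm, bottom read | reagent = 10 µg/mL DiI-HDL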

| Structure (SMILES) | AC50 |
| --- | --- |
| CCCCCCC1CCC/C1=N\NC(N)=S (stereo not drawn) | 0.598 nM |
| C[C@H](C(=O)NC1CCCC1)N(C(=O)Cn1nnc(-c2ccc3c(c2)OCO3)n1)C1CCCCC1 | > 70000 nM (inactive) |
| COCC(=O)N1CCc2cc(-c3csc(NC(=O)c4cc(OC)cc(OC)c4)n3)ccc21 | 860 nM |
